Activity calls are given as the source filed them.

Assay [1] concerns Influenza A virus. The assay is described as follows: Antiviral activity against oseltamivir/amantadine-resistant Influenza A virus (A/Puerto Rico/8/1934(H1N1)) infected in MDCK cells assessed as protection against virus-induced cytocidal effect after 48 hrs by CellTiter-Glo assay. Type of assay: functional, organism-based. Put shortly:
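Cytocidal protection assay in MDCK cells. EC50 is the concentration (μM) protecting cells by 50% from the virus's cytocidal effect, given as mean ± SD from at least three independent tests.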
(Cellular ATP, detected with luciferase, serves as a proxy for viable cell number.)

Assay [2] deals with Influenza A virus. Kind of assay: Antiviral activity against oseltamivir/amantadine-resistant Influenza A virus (A/Puerto Rico/8/1934(H1N1)) assessed as inhibition of viral infectivity in MDCK cells at 10 uM after 6 hrs by FITC conjugated anti-NP antibodies/DAPI staining-based confocal microscopic analysis. Type of assay: functional, organism-based. Summed up: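 MDCK cells were infected at MOI = 1 in the presence of 10 μM compound for 6 h. Infected cells were stained with FITC-conjugated anti-NP antibody, with DAPI as nuclear stain, and imaged by confocal microscopy. Infected cells without compound served as control.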

The subject of assay [3] is Influenza A virus (A/Puerto Rico/8/1934(H1N1)). The assay is described as follows: Inhibition of oseltamivir/amantadine-resistant Influenza A virus (A/Puerto Rico/8/1934(H1N1)) hemagglutinin-mediated hemolysis of chicken RBC at 10 uM preincubated with virus for 30 mins followed by RBC addition measured after 30 mins by microplate reader analysis. Summed up:
(§1)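 Erythrocyte-virus-compound mixture incubated at 37 °C for 30 min, then acidified to pH 5.2 with 0.15 M sodium acetate buffer to trigger HA-mediated hemolysis. OD540 of supernatants was measured. Hemolysis without compound is defined as 100%. Values are averages of two independent tests.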

The test system is the same in assay [4]. The assay is described as follows: Inhibition of oseltamivir/amantadine-resistant Influenza A virus (A/Puerto Rico/8/1934(H1N1)) hemagglutinin-mediated hemolysis of chicken RBC preincubated with virus for 30 mins followed by RBC addition measured after 30 mins by microplate reader analysis. Put shortly: as §1
[5] abbreviates: Influenza A virus, A/Puerto Rico/8/1934(H1N1), MDCK, 48 h, read-out: EC50.

For orientation: EC50 means the midpoint of the concentration-response curve. Turning to `COC(=O)[C@@]1(C)CCC[C@]2(C)c3cc(OC(=O)CCC(=O)O)ccc3CC[C@@H]12`, the EC50 in assay [1] (setting [5]) is 180 nM.

For the molecule `C=CC(=O)Oc1ccc2c(c1)[C@@]1(C)CCC[C@](C)(C(=O)OCc3ccccc3)[C@@H]1CC2`, the EC50 in assay [1] (setting [5]) stood at 480 nM.

Regarding `COC(=O)[C@@]1(C)CCC[C@]2(C)c3cc(OC(=O)CCCCCBr)ccc3CC[C@@H]12`, in assay [1] (setting [5]), the EC50 was found to be 190 nM.

Take `C[C@]1(C(=O)OCc2ccccc2)CCC[C@]2(C)c3cc(OC(=O)CCC(=O)O)ccc3CC[C@@H]12`: the EC50 in assay [1] (setting [5]) is over 6500 nM.

With `C[C@]1(C(=O)OCc2ccccc2)CCC[C@]2(C)c3cc(O)ccc3CC[C@@H]12`, the EC50 in assay [1] (setting [5]) was 1590 nM.

For the molecule `C=CC(=O)Oc1ccc2c(c1)[C@@]1(C)CCC[C@](C)(C(=O)NC)[C@@H]1CC2`, the EC50 in assay [1] (setting [5]) was over 29300 nM.

As to `CC(C)c1c(O)ccc2c1CC[C@H]1C(C)(C)CCC[C@]21C` [TOTAROL], in assay [2], the inhibition entry is “Active”. In addition, the EC50 in assay [1] (setting [5]) was determined as 3500 nM.

On to `COC(=O)[C@@]1(C)CCC[C@]2(C)c3cc(O)ccc3CC[C@@H]12`, for which, in assay [1] (setting [5]), the EC50 was 160 nM.

With `C[C@]1(C(=O)O)CCC[C@]2(C)c3cc(OC(=O)CCC(=O)O)ccc3CC[C@@H]12`, the EC50 in assay [1] (setting [5]) was 18700 nM.

With `CNC(=O)[C@@]1(C)CCC[C@]2(C)c3cc(O)ccc3CC[C@@H]12`, in assay [1] (setting [5]), the EC50 was over 34800 nM.

`CCOC(=O)C1=C[C@@H](OC(CC)CC)[C@H](NC(C)=O)[C@@H](N)C1` [OSELTAMIVIR]: the EC50 in assay [1] (setting [5]) is over 20000 nM. In addition, in assay [3], the inhibition entry was “inactive”.

Turning to `COC(=O)[C@@]1(C)CCC[C@]2(C)c3cc(OC(C)=O)ccc3CC[C@@H]12`, in assay [1] (setting [5]), the half-maximal effective concentration (EC50) is 140 nM.

Regarding `COC(=O)[C@@]1(C)CCC[C@]2(C)c3cc(OC)ccc3CC[C@@H]12`, the EC50 in assay [1] (setting [5]) is 730 nM.

On to `COC(=O)[C@@]1(C)CCC[C@]2(C)c3cc(OCCC(=O)O)ccc3CC[C@@H]12`, for which, in assay [1] (setting [5]), the EC50 was over 25000 nM.

In the case of `C[C@]1(C(=O)O)CCC[C@]2(C)c3cc(O)ccc3CC[C@@H]12` [PODOCARIC ACID], the EC50 in assay [1] (setting [5]) came out at 18200 nM.

For `NC12CC3CC(CC(C3)C1)C2` [AMANTADINE], the EC50 in assay [1] (setting [5]) was over 20000 nM.

Consider `COC(=O)[C@@]1(C)CCC[C@]2(C)c3cc(OC)ccc3C(=O)C[C@@H]12`, for which the EC50 in assay [1] (setting [5]) was 3600 nM.

For `C[C@]1(C(=O)OCc2ccccc2)CCC[C@]2(C)c3cc(OCCC(=O)O)ccc3CC[C@@H]12`, the EC50 entry in assay [1] (mdck) is “Not Active”.

In the case of `COC(=O)[C@@]1(C)CCC[C@]2(C)c3cc(OC(=O)CCCBr)ccc3CC[C@@H]12`, in assay [1] (setting [5]), the EC50 was 570 nM.

Consider `COC(=O)[C@@]1(C)CCC[C@]2(C)c3cc(OC(=O)C(C)F)ccc3CC[C@@H]12` (stereo not given in full), for which the EC50 in assay [1] (setting [5]) was 150 nM.

As for `COC(=O)[C@@]1(C)CCC[C@]2(C)c3cc(OC(=O)C4CC4)ccc3CC[C@@H]12`, in assay [1] (setting [5]), the EC50 is 150 nM.

`COC(=O)[C@@]1(C)CCC[C@]2(C)c3cc(OC(=O)CCCC(=O)O)ccc3CC[C@@H]12`: the EC50 in assay [1] (setting [5]) came out at 370 nM.

In the case of `C=CC(=O)Oc1ccc2c(c1)[C@@]1(C)CCC[C@](C)(C(=O)OC)[C@@H]1CC2`, the EC50 in assay [1] (setting [5]) amounted to 640 nM. Moreover, in assay [4], the inhibition entry was “Dose-dependent effect”.

As for `COC(=O)[C@@]1(C)CCC[C@]2(C)c3cc(OC(=O)CCCCBr)ccc3CC[C@@H]12`, the EC50 in assay [1] (setting [5]) was determined as 420 nM.

For `COC(=O)[C@@]1(C)CCC[C@]2(C)c3cc(OC(=O)CCBr)ccc3CC[C@@H]12`, the inhibition entry in assay [2] is “Active”. In assay [1] (setting [5]), the EC50 came to 210 nM.

Turning to `COC(=O)[C@@]1(C)CCC[C@]2(C)c3cc(OC(=O)C(C)C)ccc3CC[C@@H]12`, in assay [1] (setting [5]), the EC50 stood at 320 nM.

(Values after ChEMBL document CHEMBL3576824, “Phenolic diterpenoid derivatives as anti-influenza a virus agents” (ACS Med Chem Lett, 2015).)
